Read-outs that look alike come from different tables or passages of the source.
Columns and labels:
streptavidin (SA) [1] = target: T1, streptavidin (SA) (Streptomyces avidinii, UniProt P22629); experiment: Competition binding
[2] = cited from earlier work
streptavidin (SA) [3] = target: T1, streptavidin (SA); experiment: Comparison of Trp-FRET acceptors; settings: for FF (FRET fold effect): FF = Iad/Ia; for Iad (intensity of FRET acceptor, sensitivity): acceptor 100 nM bound to SA 400 nM, Ex. 295 nm, at Em. λmax, normalized to Id; for Fold less sensitive than PB (12) as Trp-FRET acceptor / E (efficiency of FRET with tryptophan): bound to SA; for E (efficiency of FRET with tryptophan): E = 1 – Ida/Id
Method in brief: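 Biotin-linked fluorophore acceptors (100 nM) bound to streptavidin (400 nM, as monomer) in PBS pH 7.4. Tryptophan excited at 295 nm; acceptor intensity (Iad) read at its emission λmax and normalized to donor intensity (Id). FRET efficiency E = 1 − Ida/Id; fold effect FF = Iad/Ia.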

streptavidin (SA) [4] = target: T1, streptavidin (SA); experiment: Isothermal titration calorimetry; format: binding
streptavidin (SA) [5] = target: T1, streptavidin (SA); experiment: Binding to SA by quenching or enhancement of PB fluorescence
Method in brief: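 Streptavidin at varied concentrations (spanning at least 20–80% complexation) incubated 1 h at room temperature with shaking in PBS pH 7.4 with fixed PB-linked probe (5 or 25 nM). Ex 400 nm, em 460 nm. SA-alone background subtracted. Change in fluorescence normalized and plotted against SA monomer concentration; one-site specific binding fit, triplicate. For one probe, the three highest SA concentrations (64–256 nM) were excluded.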

streptavidin (SA) [6] = target: T1, streptavidin (SA); experiment: Direct binding to SA quantified by Trp-FRET
Method in brief: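 Tryptophan excited at 295 nm, emission read at 460 nm, averaged over three readings. SA-alone and free-probe signals subtracted, then corrected by quenching ratio (Iad = IFRET/Qr). Plotted against SA monomer concentration; one-site specific binding fit, triplicate.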

[7] = Photophysical properties of probes in PBS; format: physicochemical; settings: for ε (molar extinction coefficient): PBS (0.5% DMSO), at absorbance λmax; for Fold by which PB-derived probe 12 is brighter than this probe: aqueous PBS (pH 7.4)
Method in brief: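 ε: Beer's-law plots of absorbance at λmax vs concentration in PBS (0.5% DMSO), 1 cm path; least-squares fit through zero. Spectra: 32 µM for absorbance, 50 nM for emission, excited at λmax. Φ by Williams' method: excitation 396 nm, integrated emission 415–700 nm at 5–160 nM, plotted against absorbance extrapolated from higher concentrations; coumarin 102 standard (Φ = 0.66 in water).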

T1 sequence (P22629 25-183): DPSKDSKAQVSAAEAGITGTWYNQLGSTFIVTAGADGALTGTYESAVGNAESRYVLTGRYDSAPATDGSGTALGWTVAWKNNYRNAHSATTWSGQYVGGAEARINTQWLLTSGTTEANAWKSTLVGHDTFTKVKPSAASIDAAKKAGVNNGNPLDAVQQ

SMILES: C[C@@H]1NC(=S)NC1CCCCCC(=O)OCc1ccccc1 (stereo partly drawn) [compound 22, Benzyl 6-((5S)-5-methyl-2-thioxoimidazolidin-4-yl)hexanoate]
- Ki (streptavidin (SA) [1]): 188 ± 25 nM

SMILES: O=C(O)c1cc2cc(F)c(O)c(F)c2oc1=O [PB, 6,8-Difluoro-7-hydroxy-2-oxo-2H-chromene-3-carboxylic Acid, reference compound]
- ε (molar extinction coefficient) [2]: 29 500 M^–1 cm^–1

SMILES: O=C(O)CCCC[C@@H]1SC[C@@H]2NC(=O)N[C@@H]21 [biotin, reference compound]
- Effect of competitor on FRET from 12 bound to SA (streptavidin (SA) [3]; biotin 10 μM, 12 100 nM, SA monomer 400 nM): blocked FRET

SMILES: O=C(CCCC[C@@H]1SC[C@@H]2NC(=S)N[C@@H]21)NCCNC(=O)c1cc2cc(F)c(O)c(F)c2oc1=O [compound 17, 6,8-Difluoro-7-hydroxy-2-oxo-N-(2-(5-((3aS,4S,6aR)-2-thioxohexahydro-1H-thieno[3,4-d]imidazol-4-yl)pentanamido)ethyl)-2H-chromene-3-carboxamide]
- Kd (streptavidin (SA) [4]): 12 ± 4 nM
- Change of fluorescence of PB-linked ligand on binding to SA (streptavidin (SA) [5]): partially quenched
- Kd (streptavidin (SA) [6]): 11 ± 2 nM

SMILES: O=C(CCCC[C@@H]1SC[C@@H]2NC(=O)N[C@@H]21)NCCNC(=O)Cc1cc(=O)oc2cc(O)ccc12 [compound 14, N-(2-(2-(7-Hydroxy-2-oxo-2H-chromen-4-yl)acetamido)ethyl)-5-((3aS,4S,6aR)-2-oxohexahydro-1H-thieno[3,4-d]imidazol-4-yl)pentanamide]
- ε (molar extinction coefficient) [7]: 7800 M^–^1cm^–^1
- Fold by which PB-derived probe 12 is brighter than this probe [7]: ~3 fold
- FF (FRET fold effect) (streptavidin (SA) [3]): 4.8
- Iad (intensity of FRET acceptor, sensitivity) (streptavidin (SA) [3]): 2.2
- Fold less sensitive than PB (12) as Trp-FRET acceptor (streptavidin (SA) [3]; compared with 12): 1.5 fold
- E (efficiency of FRET with tryptophan) (streptavidin (SA) [3]): 0.21
- Reduction of FRET fold effect (FF), factor (streptavidin (SA) [3]; compared with 12, due to increased excitation at 295 nm): 4
- Φf (quantum yield) [2]: 0.47[6]

SMILES: CN(C)c1ccc2c(CC(=O)NCCNC(=O)CCCC[C@@H]3SC[C@@H]4NC(=O)N[C@@H]43)cc(=O)oc2c1 [compound 15, N-(2-(2-(7-(Dimethylamino)-2-oxo-2H-chromen-4-yl)acetamido)ethyl)-5-((3aS,4S,6aR)-2-oxohexahydro-1H-thieno[3,4-d]imidazol-4-yl)pentanamide]
- ε (molar extinction coefficient) [7]: 11 600 M^–^1cm^–^1
- Fold by which PB-derived probe 12 is brighter than this probe [7]: ~17 fold
- FF (FRET fold effect) (streptavidin (SA) [3]): 8.0
- Iad (intensity of FRET acceptor, sensitivity) (streptavidin (SA) [3]): 0.6
- Fold less sensitive than PB (12) as Trp-FRET acceptor (streptavidin (SA) [3]; compared with 12): 6 fold
- E (efficiency of FRET with tryptophan) (streptavidin (SA) [3]): 0.35
- Φf (quantum yield) [2]: 0.06[6]

SMILES: COC(=O)CCCCC[C@H]1NC(=S)N[C@H]1C [compound 21, Methyl 6-((4R,5S)-5-methyl-2-thioxoimidazolidin-4-yl)hexanoate]
- Ki (streptavidin (SA) [1]): 693 ± 91 nM

SMILES: C[C@@H]1NC(=S)N[C@@H]1CCCCCC(=O)O [compound 20, 6-((4R,5S)-5-Methyl-2-thioxoimidazolidin-4-yl)hexanoic Acid]
- Ki (streptavidin (SA) [1]): 1350 ± 180 nM
- Kd (streptavidin (SA) [4]): 1550 ± 270 nM

SMILES: C[C@@H]1NC(=S)N[C@@H]1CCCCCC(=O)NCCNC(=O)c1cc2cc(F)c(O)c(F)c2oc1=O [compound 18, 6,8-Difluoro-7-hydroxy-N-(2-(6-((4R,5S)-5-methyl-2-thioxoimidazolidin-4-yl)hexanamido)ethyl)-2-oxo-2H-chromene-3-carboxamide]
- Kd (streptavidin (SA) [4]): 125 ± 45 nM
- Change of fluorescence of PB-linked ligand on binding to SA (streptavidin (SA) [5]): enhanced
- Kd (streptavidin (SA) [6]): 145 ± 19 nM

SMILES: O=C(CCCC[C@@H]1SC[C@@H]2NC(=O)N[C@@H]21)NCCNC(=O)c1cc2cc(F)c(O)c(F)c2oc1=O [compound 12, 6,8-Difluoro-7-hydroxy-2-oxo-N-(2-(5-((3aS,4S,6aR)-2-oxohexahydro-1H-thieno[3,4-d]imidazol-4-yl)pentanamido)ethyl)-2H-chromene-3-carboxamide]
- ε (molar extinction coefficient) [7]: 24 200 M^–^1cm^–^1
- Φf (quantum yield) ([7]; PBS, relative to coumarin 102): 0.74
- FF (FRET fold effect) (streptavidin (SA) [3]): 19.2
- Iad (intensity of FRET acceptor, sensitivity) (streptavidin (SA) [3]): 3.3
- E (efficiency of FRET with tryptophan) (streptavidin (SA) [3]): 0.40

From article PMC5204206 (ACS Omega, 2016)
